Experimental findings from PubChem BioAssay are described below.

Experiment [1] can be described thus: hit retest on RPL19A-GFP reporter strain – cell-based, S. cerevisiae, flow cytometry, cherry picks, mother/daughter gates, confirmation (AID 2270;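 active = GFP response below 50% of the DMSO control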). To be noted: 3 h, at 10 µM, stronger effect = lower value, 100 = same GFP as DMSO wells.
Experiment [2] is described as follows: yeast TOR pathway reporter LAP4-GFP change – cell-based, cherry picks, flow cytometry, mother/daughter gates, confirmation (AID 2271;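 active = GFP response above 150% of the DMSO control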;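 note: ratio of sample to DMSO plate mean so 100% equals DMSO level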). To be noted: S. cerevisiae LAP4-GFP strain, 3 h, at 10 µM, stronger effect = higher value, 100 means same as DMSO control. In outline:
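Material – Alexa Fluor 633-labelled Saccharomyces cerevisiae GFP-fusion strain, single-plex · Incubation – compound exposure 3 h at 30 °C, end-over-end rotation · Measured by – GFP by flow cytometry · Measure – median GFP fluorescence as percent of plate-mean DMSO wells · Control set – positive rapamycin (400 ng/mL), negative DMSO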

Experiment [3] in a line: TOR pathway reporter MEP2-GFP, retest of hits – S. cerevisiae, flow cytometry GFP, cherry picks, confirmation (AID 2272;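 active = GFP response above 150% of the DMSO control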;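 note: ratio of well signal to plate DMSO mean so 100% equals DMSO level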). The settings on record: S. cerevisiae MEP2-GFP strain, 3 h, at 10 µM, stronger effect = higher value.
A short description of experiment [4]: yeast AGP1-GFP fluorescence change, single-dose – cell-based, flow cytometry, S. cerevisiae, cherry picks, confirmation (AID 2273).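 Note: median GFP channel fluorescence over the whole cell population gate.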 The settings on record: S. cerevisiae AGP1-GFP strain, 3 h, at 10 µM.
A short description of experiment [5]: TOR pathway CIT2 reporter hit retest – S. cerevisiae, GFP fusion, cherry picks, mother/daughter gates, confirmation (AID 2274). The settings on record: S. cerevisiae CIT2-GFP strain, flow cytometry, 3 h, at 10 µM, stronger effect = higher value.
Experiment [6] is described as follows: green-channel fluorescence artefact in S. cerevisiae – s288c strain, artefact control for yeast TOR pathway GFP screen, dose response (AID 2757;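 active = fluorescence span over the dose series, or activity score, above about 33, limit read from the data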;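 note: thousands of bead-calibrated equivalent soluble fluorophore molecules from median cell fluorescence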). The settings on record: 520 nm autofluorescence, flow cytometry, 3 h, at 33 µM, stronger effect = higher value, zero means same as solvent-only cells.
[7] abbreviates: measured here: daughter cell gate.
Where [8] appears, read: measured here: mother cell gate.
[9] abbreviates: measured here: mother cell gate response.
The mark [10] stands for this setting: measured here: daughter cell gate response.

The list shows a part of the results. Active and inactive are the calls of the source.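 Rule for the calls, unless noted: active = GFP response above 150% of the DMSO level; inconclusive = fewer than 70 events counted for a yeast strain; inactive = the rest.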

Turning to `O=c1[nH]c(-c2ccccn2)nc(C(F)(F)F)c1Br`, the GFP response vs DMSO in experiment [1] is 110% (inactive); in experiment [1] (setting [7]) it was 102%; in experiment [1] (setting [8]) it was 101%; in experiment [3], 118% (inactive). In addition, the values for the GFP response relative to DMSO in experiment [2] and in experiment [2] (setting [9]) were 247% (active) and 219%, respectively. Also, the GFP response, % of DMSO in experiment [4] is 91.2% (inactive); in experiment [5] it was 112% (inactive); in experiment [5] (setting [7]), 106%; in experiment [5] (setting [8]), 103%.
On to `COC(=O)c1ccccc1NC(=O)c1nc(S(=O)(=O)Cc2ccccc2)ncc1Cl`, for which the GFP response vs DMSO is 102% (inactive) in experiment [1], 101% in experiment [1] (setting [7]), 102% in experiment [1] (setting [8]) and 100% (inactive) in experiment [3]. The GFP response relative to DMSO in experiment [2] is 89% (inactive); in experiment [2] (setting [10]), 92.5%; in experiment [2] (setting [9]) it was 92.1%. Further, the GFP response, % of DMSO in experiment [4] was 97.8% (inactive); in experiment [5] it was 104% (inactive); in experiment [5] (setting [7]) it was 101%; in experiment [5] (setting [8]), 103%.
Turning to `Cc1cc(O)c(C(=O)/C=C/c2c(F)c(F)c(F)c(F)c2F)c(=O)o1`, the GFP response vs DMSO was 98.2% (inactive) in experiment [1], 103% in experiment [1] (setting [7]), 94.9% in experiment [1] (setting [8]) and 109% (inactive) in experiment [3]. Moreover, the GFP response relative to DMSO in experiment [2] is 152% (active); in experiment [2] (setting [10]), 145%; in experiment [2] (setting [9]), 160%. Moreover, the GFP response, % of DMSO is 101% (inactive) in experiment [4], 97.3% (inactive) in experiment [5], 101% in experiment [5] (setting [7]) and 94.4% in experiment [5] (setting [8]). The fluorescence change (kMESF span) in experiment [6] is 9.67 (inactive).
For the compound `CCOc1cccc(C(=O)Nc2ccc(NC(=O)c3cc4ccccc4o3)c(OC)c2)c1`, the GFP response vs DMSO in experiment [1] was 96.2% (inactive); in experiment [1] (setting [7]) it was 96.4%; in experiment [1] (setting [8]), 97.2%; in experiment [3], 98.3% (inactive). Besides, the values for the GFP response relative to DMSO in experiment [2], in experiment [2] (setting [10]) and in experiment [2] (setting [9]) were 91.5% (inactive), 91.2% and 90.8%, respectively. For the same compound, the GFP response, % of DMSO in experiment [4] was 94.8% (inactive); in experiment [5], 103% (inactive); in experiment [5] (setting [7]), 103%; in experiment [5] (setting [8]), 102%.
On to `CCCNC(=O)COC(=O)c1ccc(S(=O)(=O)N2CCCC2)cc1`, for which the GFP response vs DMSO was 97.2% (inactive) in experiment [1], 89.4% in experiment [1] (setting [7]), 88.1% in experiment [1] (setting [8]) and 98.8% (inactive) in experiment [3]. The results for the GFP response relative to DMSO in experiment [2] and in experiment [2] (setting [10]) were 94.9% (inactive) and 82.6%, respectively. Moreover, the GFP response, % of DMSO is 99.8% (inactive) in experiment [4], 99.7% (inactive) in experiment [5], 90.5% in experiment [5] (setting [7]) and 78.8% in experiment [5] (setting [8]).
In the case of `O=C(c1ccc2c(c1)OCO2)N1CCN(c2ccccc2)CC1`, the GFP response vs DMSO in experiment [1] is 98.2% (inactive); in experiment [1] (setting [7]) it was 97.1%; in experiment [1] (setting [8]), 94%; in experiment [3], 98.3% (inactive). The values for the GFP response relative to DMSO in experiment [2] and in experiment [2] (setting [10]) were 96.7% (inactive) and 104%, respectively. Also, the GFP response, % of DMSO in experiment [4] was 98% (inactive); in experiment [5], 99.7% (inactive).
In the case of `C[n+]1ccc(/C=C/c2c[nH]c3ccccc23)cc1`, the GFP response vs DMSO in experiment [1] is 107% (inactive); in experiment [1] (setting [7]), 105%; in experiment [1] (setting [8]) it was 107%; in experiment [3], 187% (active). The GFP response relative to DMSO is 143% (inactive) in experiment [2], 143% in experiment [2] (setting [10]) and 143% in experiment [2] (setting [9]). The GFP response, % of DMSO in experiment [4] is 107% (inactive); in experiment [5], 145% (inactive); in experiment [5] (setting [7]), 142%; in experiment [5] (setting [8]) it was 146%. The fluorescence change (kMESF span) in experiment [6] is 5.54 (inactive).
In the case of `Cc1ccc(/C=C2/C(=O)ON=C2c2ccccc2)o1`, the GFP response vs DMSO was 90.4% (inactive) in experiment [1], 87.7% in experiment [1] (setting [7]), 82.8% in experiment [1] (setting [8]) and 129% (inactive) in experiment [3]. In addition, the values for the GFP response relative to DMSO in experiment [2] and in experiment [2] (setting [9]) were 250% (active) and 219%, respectively. For the same compound, the GFP response, % of DMSO in experiment [4] was 88.4% (inactive); in experiment [5] it was 92.1% (inactive); in experiment [5] (setting [7]) it was 90.9%; in experiment [5] (setting [8]) it was 77%.
`O=C(c1ccc(Cl)c([N+](=O)[O-])c1)N1CCN(c2ccccc2)CC1`: the GFP response vs DMSO in experiment [1] was 99.4% (inactive); in experiment [1] (setting [7]), 101%; in experiment [1] (setting [8]), 96.7%; in experiment [3] it was 102% (inactive). Further, the results for the GFP response relative to DMSO in experiment [2], in experiment [2] (setting [10]) and in experiment [2] (setting [9]) were 116% (inactive), 114% and 111%, respectively. Also, the GFP response, % of DMSO in experiment [4] was 97.8% (inactive); in experiment [5], 95.5% (inactive); in experiment [5] (setting [7]), 101%; in experiment [5] (setting [8]), 92.6%. Further, the fluorescence change (kMESF span) in experiment [6] was 2.52 (inactive).
For the compound `CCN1/C(=C/C(C)=C/c2sc3ccccc3[n+]2CC)Sc2ccccc21`, the GFP response vs DMSO in experiment [1] was 79.8% (inactive); in experiment [1] (setting [7]), 61.3%; in experiment [1] (setting [8]), 72.1%; in experiment [3], 133% (inactive). In addition, the GFP response relative to DMSO in experiment [2] is 243% (active); in experiment [2] (setting [9]), 211%. For the same compound, the GFP response, % of DMSO in experiment [4] was 101% (inactive); in experiment [5], 100% (inactive); in experiment [5] (setting [7]) it was 83.4%; in experiment [5] (setting [8]), 97.7%.
For the compound `O=C(Nc1ccccc1)c1nnsc1S(=O)(=O)c1ccc(Cl)cc1`, the GFP response vs DMSO in experiment [1] was 73.3% (inactive); in experiment [1] (setting [7]) it was 87.8%; in experiment [1] (setting [8]), 61.5%; in experiment [3], 144% (inactive). Further, the figures for the GFP response relative to DMSO in experiment [2], in experiment [2] (setting [10]) and in experiment [2] (setting [9]) were 164% (active), 92.8% and 206%, respectively. The GFP response, % of DMSO in experiment [4] is 87.7% (inactive); in experiment [5] it was 95.5% (inactive); in experiment [5] (setting [7]), 93.6%; in experiment [5] (setting [8]), 84.3%. Further, the fluorescence change (kMESF span) in experiment [6] is 1.31 (inactive).
With `Oc1c(N=Nc2ccccn2)ccc2ccccc12`, the GFP response vs DMSO was 94.8% (inactive) in experiment [1], 83.8% in experiment [1] (setting [7]), 87.3% in experiment [1] (setting [8]) and 104% (inactive) in experiment [3]. Besides, the GFP response relative to DMSO in experiment [2] was 95.3% (inactive); in experiment [2] (setting [9]), 66%. In addition, the GFP response, % of DMSO in experiment [4] was 84.7% (inactive); in experiment [5], 93.5% (inactive); in experiment [5] (setting [7]), 94.6%; in experiment [5] (setting [8]) it was 81.6%.
